pIC50: −log10 of the molar value. The source made the active and inactive calls. No cut-off for these calls is given here.
Assays:
[1] = Inhibition of chymotrypsin-like activity of human 20S proteasome
Outline: (§1)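 Human 20S proteasome purified in-house from blood, assayed in vitro with fluorogenic AMC peptides: Suc-Leu-Leu-Val-Tyr-AMC (chymotrypsin-like), Boc-Leu-Arg-Arg-AMC (trypsin-like), Z-Leu-Leu-Glu-AMC (post-glutamyl-peptide hydrolytic-like). Hydrolysis followed by fluorescence rise (ex 355/em 460 nm). IC50 taken from initial linear rates, as inhibitor concentration halving the proteasome-catalysed hydrolysis rate.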

[2] = Inhibition of trypsin-like activity of human 20S proteasome; outline: as §1
Homo sapiens [3] = organism: Homo sapiens; assay: Selectivity for chymotrypsin-like activity of human 20S proteasome over trypsin-like activity of human 20S proteasome
Homo sapiens [4] = organism: Homo sapiens; assay: Inhibition of chymotrypsin at 25 uM
Homo sapiens [5] = organism: Homo sapiens; assay: Inhibition of thrombin at 25 uM
Homo sapiens [6] = organism: Homo sapiens; assay: Inhibition of calpain at 25 uM
[7] = Inhibition of post-glutamyl-peptide hydrolytic activity of human 20S proteasome; outline: as §1
Homo sapiens [8] = organism: Homo sapiens; assay: Selectivity for chymotrypsin-like activity of human 20S proteasome over post-glutamyl-peptide hydrolytic activity of human 20S proteasome
MDA-MB-435 = assay: Antiproliferative activity against human MDA-MB-435 cells by MTT assay; format: functional, cell-based
Outline: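 MDA-MB-435 human breast carcinoma cells grown in MEM with 10% FCS, penicillin/streptomycin, 4 mM L-glutamine, 1 mM sodium pyruvate, non-essential amino acids and 20 mM Hepes. Compound exposure for 24, 48 or 72 h. Proliferation read by MTT-based CellTiter96 assay.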

pIC50 [1]	pIC50 [2]	Ratio (Homo sapiens [3])	Activity (Homo sapiens [4])	Activity (Homo sapiens [5])	Activity (Homo sapiens [6])	pIC50 [7]	Ratio (Homo sapiens [8])	pIC50 (MDA-MB-435)	Compound
5.85									COc1ccc(C[C@H](NC(=O)OCc2ccccc2)C(=O)N[C@H](C(=O)N[C@@]2(Cc3ccccc3)CNC2=O)C(C)C)c(OC)c1OC
8.60	5.96	350	inactive	inactive	inactive	< 4.00	> 350	7.47	COc1ccc(C[C@H](NC(=O)Cc2cccc(Oc3ccccc3)c2)C(=O)N[C@H](C(=O)N[C@]2(CC(C)C)CNC2=O)C(C)C)c(OC)c1OC
8.85	4.72	350	inactive	inactive	inactive	< 4.70	> 350	7.49	COc1ccc(C[C@H](NC(=O)Cc2cccc(Oc3ccccc3)c2)C(=O)N[C@H](C(=O)N[C@]2(Cc3ccccc3)CNC2=O)C(C)C)c(OC)c1OC
8.30									COc1ccc(C[C@H](NC(=O)OCc2ccccc2)C(=O)N[C@H](C(=O)N[C@]2(Cc3ccccc3)CNC2=O)C(C)C)c(OC)c1OC
4.42									CC(C)C[C@]1(NC(=O)[C@@H](NC(=O)[C@H](Cc2ccccc2)NC(=O)Cc2cccc(Oc3ccccc3)c2)C(C)C)CNC1=O
6.55									COc1ccc(C[C@H](NC(=O)Cc2cccc(Oc3ccccc3)c2)C(=O)N[C@H](C(=O)N[C@@]2(Cc3ccccc3)CNC2=O)C(C)(C)C)c(OC)c1OC
8.40									COc1ccc(C[C@H](NC(=O)Cc2cccc(Oc3ccccc3)c2)C(=O)N[C@@H](C(=O)N[C@@]2(Cc3ccccc3)CNC2=O)C(C)(C)C)c(OC)c1OC
7.70		350	inactive	inactive	inactive	< 4.70	> 350	5.92	CC(C)C[C@@]1(NC(=O)[C@@H](NC(=O)[C@H](Cc2ccccc2)NC(=O)Cc2cccc(Oc3ccccc3)c2)C(C)C)CNC1=O
6.77									COc1ccc(C[C@H](NC(=O)Cc2cccc(Oc3ccccc3)c2)C(=O)N[C@H](C(=O)N[C@@]2(Cc3ccccc3)CNC2=O)C(C)C)c(OC)c1OC
5.89									COc1ccc(C[C@H](NC(=O)Cc2cccc(Oc3ccccc3)c2)C(=O)N[C@H](C(=O)N[C@@]2(CC(C)C)CNC2=O)C(C)C)c(OC)c1OC
